# Test results from ChEMBL document CHEMBL1150145, “Antioxidative and cytotoxic compounds extracted from the sap of Rhus succedanea” (J Nat Prod, 2002).
# Activity calls are given as the source filed them. The rule behind the calls is not given here.
# Tests used:
# C6 = assay: Cytotoxicity against rat C6 cells after 72 hrs by acid phosphatase assay; format: functional, cell-based; settings: C6, 72 h
# How it was run: (§1)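 Cells grown in DMEM with 10% FCS, penicillin and streptomycin at 37 °C, 5% CO2. Seeded at 2000 cells/well in 96-well plates and exposed to compound or left untreated for 72 h.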
# HCT-116 = assay: Cytotoxicity against human HCT116 cells after 72 hrs by acid phosphatase assay; format: functional, cell-based; settings: HCT-116, 72 h; how it was run: as §1
# Huh-7 = assay: Cytotoxicity against human HuH7 cells after 72 hrs by acid phosphatase assay; format: functional, cell-based; settings: Huh-7, 72 h; how it was run: as §1
# LoVo = assay: Cytotoxicity against human LoVo cells after 72 hrs by acid phosphatase assay; format: functional, cell-based; how it was run: as §1
# HeLa = assay: Cytotoxicity against human HeLa cells after 72 hrs by acid phosphatase assay; format: functional, cell-based; how it was run: as §1
# [1] = Antioxidant activity assessed as inhibition of peroxide formation using iron/ascorbate system; format: functional
# How it was run: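 Linoleic acid (100 mg) emulsified with Tween 20 in 50 mM Tris pH 7.4. Emulsion mixed with iron/ascorbate (30 µM FeCl3, 200 µM ascorbic acid, made daily) and methanolic compound, giving ca. 0, 1, 4, 10 ppm final. Tubes held on ice, then 37 °C for 5 and 30 min. Conjugated diene hydroperoxide read at 234 nm after MeOH dilution. BHT 2000 ppm control. Triplicates.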
structure (smiles),measurement,setting,value
CCCCCC/C=C\CCCCCCCCCc1cc(O)ccc1O,IC50,C6,1.1 µg/mL
same,IC50,HCT-116,3.4 µg/mL
same,IC50,Huh-7,6.4 µg/mL
same,IC50,LoVo,2.9 µg/mL
same,IC50,HeLa,4.7 µg/mL
same,Activity,[1],Active
C/C=C/C=C/C/C=C\CCCCCCCCCc1cc(O)ccc1O,IC50,C6,0.9 µg/mL
same,IC50,HCT-116,2 µg/mL
same,IC50,Huh-7,3.9 µg/mL
same,IC50,LoVo,4.5 µg/mL
same,IC50,HeLa,2.8 µg/mL
same,Activity,[1],Active
CCC/C=C/C/C=C\CCCCCCCCCc1cc(O)ccc1O,IC50,C6,1 µg/mL
same,IC50,HCT-116,3.5 µg/mL
same,IC50,Huh-7,6 µg/mL
same,IC50,LoVo,5.6 µg/mL
same,IC50,HeLa,4.6 µg/mL
same,Activity,[1],Active
